Paper PMC6333101 (ACS chemical biology, 2018)
Read-outs that look alike come from different tables or passages of the source. Blank lines part the entries; values can stand above or below the compound they belong to.

How the values were obtained:
LRRK2 = LRRK2 (Homo sapiens, UniProt Q5S007); test: LRRK2 kinase activity in vitro assay; format: biochemical
[1] = test system: 797 NUT-midline carcinoma cells; test: 797 NMC cell viability assay; format: cell-based; details: read-out: Viability IC50 (BRD4), Cell Titer Glo, 3 days, average of 3 replicates ± SD
Procedure, shortened: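 797 NUT-midline carcinoma cells were seeded at 5,000 cells/well and exposed for 3 days to a range of test compound concentrations or DMSO. Relative cell number was read with Cell Titer Glo following the kit instructions. The methods state 6 replicates; the reported IC50 is the mean of 3 replicates ± SD.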

BRD4 (BD1) [2] = target: T1, BRD4 (BD1) (Homo sapiens, UniProt O60885); test: BRD4-1 AlphaScreen binding assay
ERK5 [3] = test: KinomeScan kinome profiling, ERK5; format: binding; details: 1 μM, panel of 468 human kinases
Procedure, shortened: (§1)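 KinomeScan ScanMAX binding panel, single test compound concentration of 1 μM. A hit was defined as an Ambit score below 10%.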

ERK5 [4] = test: Cellular assay of ERK5; format: cell-based, Human
BRD4 (BD1) [5] = target: T1, BRD4 (BD1); test: BRD4-1 AlphaScreen binding assay; remark: listed apart in the source
[6] = Variable temperature 1H NMR, interconversion of conformers; format: physicochemical
DCAMKL2 [7] = test: DCAMKL2 biochemical enzyme assay; details: in vitro biochemical enzyme assays
ERK5 [8] = target: ERK5 (Homo sapiens, UniProt Q13164); test: ERK5 kinase activity in vitro assay; format: biochemical; details: for IC50: read-out: Enzymatic IC50 (ERK5), in vitro assay, average of 2 replicates ± SD
DCAMKL2 [9] = target: T2, DCAMKL2 (Homo sapiens, UniProt Q8N568); test: KinomeScan kinome profiling, DCAMKL2; format: binding; details: 1 μM, panel of 468 human kinases
T2 sequence (Q8N568 1-766): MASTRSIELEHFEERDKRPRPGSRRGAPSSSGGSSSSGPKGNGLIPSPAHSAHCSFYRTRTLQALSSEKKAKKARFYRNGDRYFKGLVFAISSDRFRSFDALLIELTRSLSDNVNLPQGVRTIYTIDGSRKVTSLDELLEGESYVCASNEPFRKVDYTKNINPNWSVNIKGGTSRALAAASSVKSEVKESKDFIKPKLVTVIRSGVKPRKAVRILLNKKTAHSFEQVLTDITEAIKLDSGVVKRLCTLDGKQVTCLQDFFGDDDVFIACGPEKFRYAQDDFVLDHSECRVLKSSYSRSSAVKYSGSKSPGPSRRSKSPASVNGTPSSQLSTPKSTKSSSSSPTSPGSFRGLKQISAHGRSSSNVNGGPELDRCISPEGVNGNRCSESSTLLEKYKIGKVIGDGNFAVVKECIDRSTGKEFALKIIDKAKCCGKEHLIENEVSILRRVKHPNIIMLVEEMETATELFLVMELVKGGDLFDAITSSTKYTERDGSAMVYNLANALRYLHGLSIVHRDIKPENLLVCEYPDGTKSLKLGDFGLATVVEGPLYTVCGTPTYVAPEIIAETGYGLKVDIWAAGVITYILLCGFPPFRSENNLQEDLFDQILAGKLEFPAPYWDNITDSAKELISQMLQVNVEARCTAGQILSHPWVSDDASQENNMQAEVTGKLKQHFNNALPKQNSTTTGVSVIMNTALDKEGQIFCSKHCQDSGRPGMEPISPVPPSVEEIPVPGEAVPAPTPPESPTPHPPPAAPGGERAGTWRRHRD
Procedure, shortened: as §1

panel of 32 bromodomains = test: BROMOscan bromodomain profiling; format: binding; details: 10 μM
[10] = read-out: Biochemical IC50 (BRD4, μM) a, AlphaScreen, Dana-Farber, average of 2 replicates ± SE
[11] = read-out: Enzymatic IC50 (LRRK2), Adapta assay format, average of 2 replicates ± SD
[12] = read-out: Biochemical IC50 (BRD4, μM) b, AlphaScreen, University of Oxford, average of 4 replicates ± SD
[13] = Homo sapiens, HeLa, read-out: Cellular EC50 (ERK5, μM)

Sequence of LRRK2 (Q5S007 whole entry): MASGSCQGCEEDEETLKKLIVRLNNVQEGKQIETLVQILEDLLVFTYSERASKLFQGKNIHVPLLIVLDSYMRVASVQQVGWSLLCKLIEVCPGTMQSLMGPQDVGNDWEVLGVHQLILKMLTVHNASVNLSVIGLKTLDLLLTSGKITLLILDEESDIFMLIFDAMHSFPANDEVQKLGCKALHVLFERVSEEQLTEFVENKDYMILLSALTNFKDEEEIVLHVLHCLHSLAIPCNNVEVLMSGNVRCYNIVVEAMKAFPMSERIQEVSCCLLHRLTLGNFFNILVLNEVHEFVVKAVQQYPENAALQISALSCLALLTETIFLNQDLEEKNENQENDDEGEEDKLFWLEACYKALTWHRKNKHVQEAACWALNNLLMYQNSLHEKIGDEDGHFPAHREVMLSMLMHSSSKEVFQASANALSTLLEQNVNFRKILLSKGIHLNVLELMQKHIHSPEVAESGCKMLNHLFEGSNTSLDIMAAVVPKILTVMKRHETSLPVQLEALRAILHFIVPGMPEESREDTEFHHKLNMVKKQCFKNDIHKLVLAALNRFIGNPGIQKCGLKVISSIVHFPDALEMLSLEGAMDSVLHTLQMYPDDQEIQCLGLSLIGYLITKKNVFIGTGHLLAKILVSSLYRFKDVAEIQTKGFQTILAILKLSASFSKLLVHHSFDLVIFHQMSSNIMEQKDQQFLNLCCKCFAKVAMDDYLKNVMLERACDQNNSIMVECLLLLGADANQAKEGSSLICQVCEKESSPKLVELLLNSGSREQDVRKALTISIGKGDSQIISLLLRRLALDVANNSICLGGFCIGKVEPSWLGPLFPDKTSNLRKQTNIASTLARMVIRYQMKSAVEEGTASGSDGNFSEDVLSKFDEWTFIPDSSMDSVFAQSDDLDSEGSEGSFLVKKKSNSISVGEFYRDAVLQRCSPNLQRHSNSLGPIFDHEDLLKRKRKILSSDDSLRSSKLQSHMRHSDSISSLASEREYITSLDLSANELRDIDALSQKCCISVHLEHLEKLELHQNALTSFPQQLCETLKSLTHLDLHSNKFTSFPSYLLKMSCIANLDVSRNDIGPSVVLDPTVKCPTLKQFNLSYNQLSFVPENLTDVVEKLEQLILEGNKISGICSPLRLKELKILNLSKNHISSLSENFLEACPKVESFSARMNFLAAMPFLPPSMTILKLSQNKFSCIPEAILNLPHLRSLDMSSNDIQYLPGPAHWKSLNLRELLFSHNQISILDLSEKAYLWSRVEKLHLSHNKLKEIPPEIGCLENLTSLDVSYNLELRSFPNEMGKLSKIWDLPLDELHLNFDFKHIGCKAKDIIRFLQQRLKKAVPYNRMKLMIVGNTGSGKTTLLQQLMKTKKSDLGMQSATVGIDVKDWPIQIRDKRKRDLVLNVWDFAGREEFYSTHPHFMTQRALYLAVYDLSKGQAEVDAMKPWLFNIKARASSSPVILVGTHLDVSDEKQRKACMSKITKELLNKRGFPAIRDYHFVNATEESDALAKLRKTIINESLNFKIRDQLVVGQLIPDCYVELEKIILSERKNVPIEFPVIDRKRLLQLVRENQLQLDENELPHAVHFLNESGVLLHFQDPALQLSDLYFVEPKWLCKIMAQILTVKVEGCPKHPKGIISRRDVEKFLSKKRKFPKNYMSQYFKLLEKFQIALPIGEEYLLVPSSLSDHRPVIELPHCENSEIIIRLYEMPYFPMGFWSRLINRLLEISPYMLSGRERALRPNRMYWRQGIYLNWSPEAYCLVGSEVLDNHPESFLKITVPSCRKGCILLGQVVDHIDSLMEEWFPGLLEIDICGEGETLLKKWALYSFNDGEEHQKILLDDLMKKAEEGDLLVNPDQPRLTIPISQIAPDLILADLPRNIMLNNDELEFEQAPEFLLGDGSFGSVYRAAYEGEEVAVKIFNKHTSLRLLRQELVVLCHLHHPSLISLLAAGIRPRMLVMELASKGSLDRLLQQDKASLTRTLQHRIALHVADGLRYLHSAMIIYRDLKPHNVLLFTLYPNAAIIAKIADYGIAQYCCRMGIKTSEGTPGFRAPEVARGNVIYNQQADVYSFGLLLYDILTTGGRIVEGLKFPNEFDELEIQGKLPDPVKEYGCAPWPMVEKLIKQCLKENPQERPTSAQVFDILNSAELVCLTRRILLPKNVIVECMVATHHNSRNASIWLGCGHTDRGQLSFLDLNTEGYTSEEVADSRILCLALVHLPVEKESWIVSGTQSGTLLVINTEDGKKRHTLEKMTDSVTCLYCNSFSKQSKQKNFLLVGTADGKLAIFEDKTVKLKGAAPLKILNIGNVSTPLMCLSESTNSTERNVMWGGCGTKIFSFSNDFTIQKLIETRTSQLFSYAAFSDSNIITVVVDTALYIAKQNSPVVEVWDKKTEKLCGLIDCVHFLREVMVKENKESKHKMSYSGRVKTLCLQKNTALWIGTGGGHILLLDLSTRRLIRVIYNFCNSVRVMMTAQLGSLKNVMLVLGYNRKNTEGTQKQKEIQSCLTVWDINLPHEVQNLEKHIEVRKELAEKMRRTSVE
Sequence of ERK5 (Homo sapiens, UniProt Q13164) (Q13164 whole entry): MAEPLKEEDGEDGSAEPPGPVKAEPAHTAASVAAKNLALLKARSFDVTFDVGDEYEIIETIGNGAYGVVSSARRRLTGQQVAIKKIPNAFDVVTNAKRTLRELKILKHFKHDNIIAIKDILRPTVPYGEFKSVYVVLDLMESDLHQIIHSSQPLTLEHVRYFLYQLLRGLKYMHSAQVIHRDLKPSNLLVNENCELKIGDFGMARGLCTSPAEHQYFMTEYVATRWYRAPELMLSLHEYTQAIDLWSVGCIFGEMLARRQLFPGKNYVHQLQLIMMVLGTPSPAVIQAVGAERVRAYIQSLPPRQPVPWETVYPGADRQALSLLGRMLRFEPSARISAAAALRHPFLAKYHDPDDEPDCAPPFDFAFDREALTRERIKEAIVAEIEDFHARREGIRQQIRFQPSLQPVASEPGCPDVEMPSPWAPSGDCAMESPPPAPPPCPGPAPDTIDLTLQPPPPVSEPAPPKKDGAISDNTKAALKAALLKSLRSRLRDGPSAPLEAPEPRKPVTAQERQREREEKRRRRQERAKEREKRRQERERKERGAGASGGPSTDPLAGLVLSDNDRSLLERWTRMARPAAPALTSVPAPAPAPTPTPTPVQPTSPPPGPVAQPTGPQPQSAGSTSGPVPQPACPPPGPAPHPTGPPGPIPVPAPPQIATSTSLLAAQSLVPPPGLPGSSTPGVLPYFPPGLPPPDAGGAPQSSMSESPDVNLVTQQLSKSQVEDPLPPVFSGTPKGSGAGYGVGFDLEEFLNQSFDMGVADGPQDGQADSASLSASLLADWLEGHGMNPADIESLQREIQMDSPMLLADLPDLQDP

Compound: CCC(C)N1c2ccccc2C(=O)N(C)c2cnc(Nc3ccc(C(=O)N4CCC(N5CCN(C)CC5)CC4)cc3OC)nc21 (stereo not drawn) [JWG-071]
IC50 [1]: > 10000 nM
IC50 (BRD4 (BD1) [2]; [10]): 5.42 ± 0.18 µM
selectivity for ERK5 relative to LRRK2 (LRRK2; in vitro biochemical enzyme assays): 1.2 folds
IC50 (LRRK2; [11]): 109 ± 14 nM
Ambit score (ERK5) (ERK5 [3]): less than 10%
EC50 (ERK5 [4]; read-out: Cellular EC50 (ERK5), EGF-stimulated autophosphorylation of ERK5 in Hela cells, average of 2 replicates ± SD): 0.02 ± 0.003 µM
IC50 (BRD4 (BD1) [5]; [12]): 6.31 ± 1.93 µM
Calc ΔErac ([6]; calculated energy barrier of interconversion): 15.9 kcal/mol
Tco (coalescence temperature) ([6]; variable temperature 1H NMR in DMSO-d6): 60 °C
selectivity for ERK5 relative to DCAMKL2 (DCAMKL2 [7]): 2.5 folds
improved ERK5 activity compared to XMD17–109 (ERK5-IN-1) (ERK5 [8]): 2 fold
IC50 (ERK5 [8]): 88 ± 5 nM
Ambit score (DCAMKL2) (DCAMKL2 [9]): less than 10%

Compound: CC(C)Oc1cc(C(=O)N2CCC(N3CCN(C)CC3)CC2)ccc1Nc1ccc2c(n1)N(C1CCCC1)c1ccccc1C(=O)N2C [JWG-115]
BROMOscan binding among BET family (panel of 32 bromodomains): strong binding
BROMOscan binding outside BET family (panel of 32 bromodomains): no binding
decrease of activity against BRD4 compared to the pyrimidine analogs XMD11–50 and JWG-047 (BRD4 (BD1) [2]; pyridine vs pyrimidine core): 4–8 fold
IC50 (BRD4 (BD1) [2]; read-out: BRD4 IC50, value as stated in text): 1 µM
IC50 (BRD4 (BD1) [2]; [10]): 1.08 ± 0.05 µM
IC50 (LRRK2; [11]): > 3300 nM
IC50 (BRD4 (BD1) [5]; [12]): 1.1 ± 0.05 µM
IC50 (ERK5 [8]): > 10000 nM

The remaining lines, values ahead:

IC50 (LRRK2): 942 ± 569 nM
Compound: CCOc1cc(C(=O)N2CCC(N3CCN(C)CC3)CC2)ccc1Nc1ncc2c(n1)N(S(C)(=O)=O)c1ccccc1C(=O)N2C [AX15836, reference compound]

IC50 (LRRK2): 3.4 ± 1.7 nM
Compound: COc1cc(C(=O)N2CCC(N3CCN(C)CC3)CC2)ccc1Nc1ncc2c(n1)N(C)c1ccccc1C(=O)N2C [XMD11–50 (LRRK2-IN-1)]

IC50 (BRD4 (BD1) [2]): 0.217 ± 0.008 µM
IC50 (BRD4 (BD1) [5]): 0.68 ± 0.03 µM
Compound: CCOc1cc(C(=O)N2CCC(N3CCN(C)CC3)CC2)ccc1Nc1ncc2c(n1)N(C1CCCC1)c1ccccc1C(=O)N2C [XMD17–109 (ERK5-IN-1), reference compound]
